Test results published in ChEMBL document CHEMBL1817654, “Synthesis and protective effects of aralkyl alcoholic 2-acetamido-2-deoxy-β-D-pyranosides on hypoglycemia and serum limitation induced apoptosis in PC12 cell” (2011).
Calls of active or inactive are those of the source. The calls are words filed in the database; no cut-off is given here.

Legend:
[1] = test system: PC-12; experiment: Neuroprotective activity in rat differentiated PC12 cells assessed protection against hypoglycemia and serum limitation-induced decrease in cell viability at 40 uM after 24 hrs by MTT assay; assay type: functional
How it was run: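 NGF-differentiated PC12 cells (50 ng/ml every other day, 6 days) pretreated with 8, 40 or 200 µM for 24 h. Insult: 24 h in glucose-free DMEM with 1% horse serum and 1% FBS, compound kept. MTT added to 0.5 mg/ml for 4 h at 37 °C, formazan dissolved in 20% SDS, absorbance read at 570 nm. Viability given as % of unstressed control. Three independent experiments, each in triplicate.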

[2] = test system: PC-12; experiment: Neuroprotective activity in rat differentiated PC12 cells assessed protection against hypoglycemia and serum limitation-induced apoptosis at 40 uM after 24 hrs by Hoechst 33342 staining analysis; assay type: functional
How it was run: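 PC12 cells kept in high-glucose DMEM with 10% horse serum and 5% FBS, differentiated with NGF (50 ng/ml) every other day for 6 days. Pretreated 24 h, then glucose-free DMEM with 1% horse and 1% fetal serum for 24 h with compound kept. Cells fixed in 4% paraformaldehyde, stained with Hoechst 33342 (5 µg/ml, 37 °C, 10 min). Condensed or fragmented nuclei counted under UV fluorescence as a fraction of total cells. Three independent experiments in triplicate.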

[3] = test system: PC-12; experiment: Neuroprotective activity in rat differentiated PC12 cells assessed protection against hypoglycemia and serum limitation-induced early stage of apoptosis at 40 uM after 24 hrs using annexin V/propidium iodide double staining by flow cytometry; assay type: functional
How it was run: (§1)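 Differentiated PC12 cells pretreated 24 h, then 24 h of glucose-free DMEM with 1% horse and 1% fetal serum. Harvested cells resuspended at 1 × 10⁶/ml in binding buffer (10 mM HEPES, 140 mM NaCl, 2.5 mM CaCl₂). FITC-annexin V and PI added, 15 min in the dark at room temperature, analysed by flow cytometry within 1 h. Three independent experiments in triplicate.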

[4] = test system: PC-12; experiment: Neuroprotective activity in rat differentiated PC12 cells assessed protection against hypoglycemia and serum limitation-induced late stage of apoptosis at 40 uM after 24 hrs using annexin V/propidium iodide double staining by flow cytometry; assay type: functional, cell-based; how it was run: as §1
[5] = test system: PC-12; experiment: Neuroprotective activity in rat differentiated PC12 cells assessed reduction of hypoglycemia and serum limitation-induced caspase 3 activity at 40 uM after 24 hrs by colorimetric assay relative to control; assay type: functional
How it was run: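 Treatment: NGF-differentiated PC12 cells preincubated 24 h, then 24 h of hypoglycemia and serum limitation. Lysates spun at 12,000 g for 10 min, protein measured by Bradford. Lysate incubated with reaction buffer and Ac-DEVD-pNA (10 µl of a 2 mM stock) for 4 h at 37 °C. pNA release read at 405 nm, expressed as % of control.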

[6] = test system: PC-12; experiment: Neuroprotective activity in rat differentiated PC12 cells assessed reversal of hypoglycemia and serum limitation-induced mitochondrial membrane potential at 40 uM after 24 hrs using Rhodamine dye by confocal microscopic analysis; assay type: functional
How it was run: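 Differentiated PC12 cells given 24 h pretreatment, then 24 h in glucose-free DMEM with 1% horse serum and 1% FBS. Rhodamine 123 added to 2 µM final for 30 min at 37 °C. Cells fixed in 4% paraformaldehyde and imaged by confocal microscopy (ex 488, em 530 nm, ×400). Fluorescence intensity given as % of control. Three independent experiments in triplicate.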

Row | SMILES | Activity [1] | Activity [2] [%] | Activity [3] [%] | Activity [4] | fold change (FC) [5] | Activity [6] [%]
1 | CC(=O)N[C@H]1[C@H](OCc2ccccc2)O[C@H](CO)[C@@H](O)[C@@H]1O | inactive |  |  |  |  | 
2 | CC(=O)N[C@H]1[C@H](OCc2cccc(O)c2)O[C@H](CO)[C@@H](O)[C@@H]1O | Active |  |  |  |  | 
3 | COc1ccc(CCCO[C@@H]2O[C@H](CO)[C@@H](O)[C@H](O)[C@H]2NC(C)=O)cc1 | 80.41% | 7.12 | 15.51 | inactive | 1.69 | 79.05
4 | CC(=O)N[C@H]1[C@H](OCc2ccc(O)cc2)O[C@H](CO)[C@@H](O)[C@@H]1O | 60.65% |  |  |  |  | 
5 | COc1cc(CO[C@@H]2O[C@H](CO)[C@@H](O)[C@H](O)[C@H]2NC(C)=O)ccc1O | 65.9% |  |  |  |  | 
6 | CC(=O)N[C@H]1[C@H](OCCc2ccccc2)O[C@H](CO)[C@@H](O)[C@@H]1O | inactive |  |  |  |  | 
7 | OC[C@H]1O[C@@H](OCCc2ccc(O)cc2)[C@H](O)[C@@H](O)[C@@H]1O [SALIDROSIDE] | 65.62% | 8.31 | 17.56 | inactive | 1.97 | 71.43
8 | COc1ccc(CCO[C@@H]2O[C@H](CO)[C@@H](O)[C@H](O)[C@H]2NC(C)=O)cc1 | 86.62% | 5.9 | 11.21 | inactive | 1.55 | 82.86
9 | CC(=O)N[C@H]1[C@H](OCCc2ccc(O)cc2)O[C@H](CO)[C@@H](O)[C@@H]1O | 65.36% |  |  |  |  | 
10 | CC(=O)N[C@H]1[C@H](OCCCc2ccc(O)cc2)O[C@H](CO)[C@@H](O)[C@@H]1O | Active |  |  |  |  | 
11 | COc1cc(CO[C@@H]2O[C@H](CO)[C@@H](O)[C@H](O)[C@H]2NC(C)=O)cc(OC)c1 | Active |  |  |  |  | 
12 | COc1cc(CCCO[C@@H]2O[C@H](CO)[C@@H](O)[C@H](O)[C@H]2NC(C)=O)ccc1O | 62.38% |  |  |  |  | 
